Results reported in ChEMBL document CHEMBL3808291, “Bifunctional Peptide-Based Opioid Agonist-Nociceptin Antagonist Ligands for Dual Treatment of Acute and Neuropathic Pain” (J Med Chem, 2016).
The source made the active and inactive calls. Numbered stars: 1 amine (or outer) side, 2 acyl side, 3 side chain; on linkers, the order of the positions; unused ones are H or OH. Square brackets hold non-standard residues; d marks the D form. Peptide text beside a SMILES is read from it. X1 = O=C1[C@@H](N[*:1])Cc2ccccc2CN1CCC(=O)[*:2]; Phe(4-F) = N[C@@H](Cc1ccc(F)cc1)C(=O)O; Dmt = Cc1cc(O)cc(C)c1C[C@H](N)C(=O)O

How the values were obtained:
Mus musculus [1] = experiment: Antihyperalgesic activity in intrathecally dosed albino Swiss CD1 IGS mouse model of chronic constriction injury-induced neuropathic pain assessed as increase in paw withdrawal latency administered on day 7 to 16 after CCI surgery measured 30 mins post dose by cold plate test; format: functional
Outline: (§1)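 Male Albino Swiss CD-1 mice (30–35 g), sciatic chronic constriction injury under chloral hydrate; tested days 7–16 post-surgery. Compound in water for injection, 5 µL intrathecal by lumbar puncture L5–L6 in awake mice.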

Nociceptin receptor [2] = target: T1, Nociceptin receptor (Homo sapiens, UniProt P41146); experiment: Displacement of [3H]OFQ/nociceptin from human nociceptin receptor expressed in HEK293 cell membrane incubated for 1 hr by TopCount scintillation counting method; format: cell membranes
T1 sequence (P41146 whole entry): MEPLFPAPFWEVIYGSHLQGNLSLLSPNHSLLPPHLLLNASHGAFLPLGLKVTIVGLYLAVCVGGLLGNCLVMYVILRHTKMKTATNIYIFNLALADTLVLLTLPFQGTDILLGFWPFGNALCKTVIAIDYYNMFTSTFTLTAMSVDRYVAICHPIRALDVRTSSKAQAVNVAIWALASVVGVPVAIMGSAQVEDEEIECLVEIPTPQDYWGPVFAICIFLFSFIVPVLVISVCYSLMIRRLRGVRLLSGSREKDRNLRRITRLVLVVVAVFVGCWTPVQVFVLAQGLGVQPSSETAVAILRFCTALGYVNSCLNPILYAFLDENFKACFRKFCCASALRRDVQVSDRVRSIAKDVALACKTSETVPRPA

Mus musculus [3] = experiment: Antiallodynic activity in albino Swiss CD1 IGS mouse model of streptozocin-induced type1 diabetic neuropathic pain assessed as increase in mechanical threshold for paw withdrawal at 0.005 nmol, it administered on day 10 after STZ injection measured at 30 mins post dose by Von Frey test; format: functional, organism-based
Outline: (§2)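 Male CD-1 mice (30–35 g). CCI: sciatic constriction injury, tested on days 7–16 after surgery. STZ diabetes: single ip streptozocin 200 mg/kg; mice with glucose >300 mg/dL included, tested on day 10. Drug in water for injection, given it (5 µL, L5–L6 lumbar puncture) to conscious mice. von Frey (cutoff 6 g) or cold plate (2 °C, 30 s cutoff, paw lift) at 30, 90, 180 min; 6–8 mice/group.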

Mus musculus [4] = experiment: Antiallodynic activity in albino Swiss CD1 IGS mouse model of streptozocin-induced type1 diabetic neuropathic pain assessed as increase in mechanical threshold for paw withdrawal at 0.005 nmol, it administered on day 10 after STZ injection measured at 180 mins post dose by Von Frey test; format: functional, organism-based; outline: as §2
Mus musculus [5] = experiment: Antihyperalgesic activity in albino Swiss CD1 IGS mouse model of streptozocin-induced type1 diabetic neuropathic pain assessed as increase in paw withdrawal latency at 0.005 nmol, it administered on day 10 after STZ injection measured at 180 mins post dose by […]; format: functional, organism-based; outline: as §2
Mus musculus [6] = experiment: Neurotoxicity in intrathecally dosed albino Swiss CD1 IGS mouse assessed as motor impairment measured after 15 to 120 mins post dose by rotarod test; format: toxicity, organism-based; conditions: in vivo, icv_or_intrathecal
Outline: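 Intrathecal dosing (water for injection, 5 µL) to male CD-1 mice. After three training sessions, mice placed on accelerating rod (2 to 40 rpm over 300 s cutoff); tested 15 and 120 min after injection.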

Mus musculus [7] = experiment: (§3) Antiallodynic activity in intrathecally dosed albino Swiss CD1 IGS mouse model of chronic constriction injury-induced neuropathic pain assessed as increase in mechanical threshold for paw withdrawal administered on day 7 to 16 after CCI surgery measured 30 mins post dose by Von Frey test; format: functional; outline: as §1
Mus musculus [8] = organism: Mus musculus; experiment: Neurotoxicity in albino Swiss CD1 IGS mouse assessed as motor impairment at 0.5 nmol, it measured after 15 to 120 mins post dose by rotarod test; format: toxicity, organism-based; conditions: in vivo, icv_or_intrathecal
Outline: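 CD-1 mice given intrathecal compound (5 µL, L5–L6), tested at 15 and 120 min on accelerating rotarod, 2 to 40 rpm over 300 s cutoff, after three training sessions.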

Nociceptin receptor [9] = target: T1, Nociceptin receptor; experiment: Antagonist activity at human nociceptin receptor expressed in HEK293 cells assessed as inhibition of OFQ/nociceptin-induced suppression of cAMP accumulation up to 20 uM preincubated for 15 mins followed by OFQ/nociceptin addition by luciferase reporter gene assay; format: functional, cell-based
Mus musculus [10] = experiment: Antiallodynic activity in albino Swiss CD1 IGS mouse model of streptozocin-induced type1 diabetic neuropathic pain assessed as increase in mechanical threshold for paw withdrawal at 0.007 nmol, it administered on day 10 after STZ injection measured at 180 mins post dose by Von Frey test; format: functional, organism-based
Outline: (§4)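 Male Albino Swiss CD-1 mice made diabetic by single ip streptozocin 200 mg/kg; glucose >300 mg/dL required; tested day 10. Compound in water for injection, 5 µL intrathecal at L5–L6; von Frey or cold plate (2 °C, 30 s cutoff) at 30, 90, 180 min; 6–8 mice per group.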

Mus musculus [11] = experiment: Antihyperalgesic activity in albino Swiss CD1 IGS mouse model of streptozocin-induced type1 diabetic neuropathic pain assessed as increase in paw withdrawal latency at 0.007 nmol, it administered on day 10 after STZ injection measured at 180 mins post dose by […]; format: functional, organism-based; outline: as §4
Nociceptin receptor [12] = target: T1, Nociceptin receptor; experiment: Agonist activity at human nociceptin receptor expressed in HEK293 cells assessed as inhibition of forskolin-stimulated cAMP production up to 10 uM preincubated for 15 mins followed by forskolin addition measured for 90 mins by luciferase reporter gene assay; format: functional, cell-based
Outline: (§5)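 HEK293 cells stably expressing human NOP and GloSensor, in Hepes buffer pH 7.4 with 1 mM d-luciferin, pre-equilibrated 2 h at 25 °C. Compound at various concentrations added 15 min before forskolin (0.5 µM final); luminescence read kinetically for 90 min at 25 °C with 0.5 mM IBMX. At least two experiments in duplicate.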

Mus musculus [13] = experiment: Antiallodynic activity in albino Swiss CD1 IGS mouse model of streptozocin-induced type1 diabetic neuropathic pain assessed as increase in mechanical threshold for paw withdrawal at 0.007 nmol, it administered on day 10 after STZ injection measured at 30 mins post dose by Von Frey test; format: functional, organism-based; outline: as §4
Nociceptin receptor [14] = target: T1, Nociceptin receptor; experiment: Agonist activity at human nociceptin receptor expressed in CHO cell membrane incubated for 60 mins by [35S]GTPgammaS binding assay relative to control; format: functional, cell membranes
Mus musculus [15] = experiment: Antinociceptive activity in iv dosed C57BL6 mouse model of acute pain assessed as increase in withdrawal latency from radiant heat source measured after 5 to 120 mins by tail flick assay; format: functional, organism-based
Outline: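 Male C57BL6 mice (20–25 g), restrained; compound or saline control injected intravenously into tail vein. Radiant heat light beam applied to ventral tail; latency to withdrawal or tail shake recorded at baseline and 5, 15, 30, 60, 120 min post-injection. Latencies normalized as %MPE (mean ± SEM); groups of 8–10 mice.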

Mus musculus [16] = experiment: as §3, with “in” for “in intrathecally dosed”, “withdrawal at 10 ug, it” for “withdrawal”, “test relative to control” for “test”; format: functional
Mus musculus [17] = experiment: Antinociceptive activity in C57BL6 mouse model of acute pain assessed as increase in withdrawal latency from radiant heat source at 10 ug, iv measured after 5 to 120 mins by tail flick assay relative to control; format: functional
Mus musculus [18] = experiment: as §3, with “in” for “in intrathecally dosed”, “withdrawal at >10 ug, it” for “withdrawal”, “test relative to control” for “test”; format: functional
Mus musculus [19] = experiment: Antinociceptive activity in C57BL6 mouse model of acute pain assessed as increase in withdrawal latency from radiant heat source at >10 ug, iv measured after 5 to 120 mins by tail flick assay relative to control; format: functional
Mus musculus [20] = experiment: Antinociceptive activity in C57BL6 mouse model of acute pain assessed as increase in withdrawal latency from radiant heat source at 390 nmol/kg, iv measured after 60 mins by tail flick assay; format: functional, organism-based
Outline: (§6)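 Male C57BL6 mice (20–25 g); compound or saline given iv into tail vein (po also tested). Radiant heat on ventral tail, latency to withdrawal/shaking recorded at baseline and 5, 15, 30, 60, 120 min (later points also reported); normalized as %MPE; 8–10 mice per group.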

Mus musculus [21] = experiment: Antihyperalgesic activity in albino Swiss CD1 IGS mouse model of chronic constriction injury-induced neuropathic pain assessed as increase in paw withdrawal latency at 10 ug, it administered on day 7 to 16 after CCI surgery measured 30 mins post dose by cold plate test relative to control; format: functional
Mus musculus [22] = experiment: Antihyperalgesic activity in albino Swiss CD1 IGS mouse model of chronic constriction injury-induced neuropathic pain assessed as increase in paw withdrawal latency at >10 ug, it administered on day 7 to 16 after CCI surgery measured 30 mins post dose by cold plate test relative to control; format: functional
Mus musculus [23] = experiment: Antinociceptive activity in C57BL6 mouse model of acute pain assessed as increase in withdrawal latency from radiant heat source at 390 nmol/kg, iv measured after 15 to 30 mins by tail flick assay; format: functional, organism-based; outline: as §6
Mus musculus [24] = experiment: Antiallodynic activity in albino Swiss CD1 IGS mouse model of streptozocin-induced type1 diabetic neuropathic pain assessed as increase in mechanical threshold for paw withdrawal at 0.008 nmol, it administered on day 10 after STZ injection measured at 180 mins post dose by Von Frey test; format: functional, organism-based; outline: as §4
Nociceptin receptor [25] = target: T1, Nociceptin receptor; experiment: Partial agonist activity at human nociceptin receptor expressed in HEK293 cells assessed as inhibition of forskolin-stimulated cAMP production preincubated for 15 mins followed by forskolin addition measured for 90 mins by luciferase reporter gene assay relative to nociceptin; format: functional, cell-based; outline: as §5
Mus musculus [26] = experiment: Antihyperalgesic activity in albino Swiss CD1 IGS mouse model of streptozocin-induced type1 diabetic neuropathic pain assessed as increase in paw withdrawal latency at 0.008 nmol, it administered on day 10 after STZ injection measured at 180 mins post dose by […]; format: functional, organism-based; outline: as §4
Mus musculus [27] = experiment: Antiallodynic activity in albino Swiss CD1 IGS mouse model of streptozocin-induced type1 diabetic neuropathic pain assessed as increase in mechanical threshold for paw withdrawal at 0.008 nmol, it administered on day 10 after STZ injection measured at 30 mins post dose by Von Frey test; format: functional, organism-based; outline: as §4

SMILES: Cc1cc(O)cc(C)c1C[C@H](N)C(=O)N[C@H](CCCNC(=N)N)C(=O)N[C@H]1Cc2ccccc2CN(CCC(=O)N[C@@H](CCCNC(=N)N)C(=O)N[C@@H](Cc2ccc(O)cc2)C(=O)N[C@@H](Cc2ccc(O)cc2)C(=O)N[C@@H](CCCNC(=N)N)C(=O)N[C@@H](Cc2c[nH]c3ccccc23)C(=O)N[C@@H](CCCNC(=N)N)C(N)=O)C1=O (H-[Dmt][dR][X1]RYYRWR-NH2)
- ED50 (Mus musculus [1]): 0.002 nmol
- Ki (Nociceptin receptor [2]): 0.047 µM
- Activity (Mus musculus [3]): Active
- Activity (Mus musculus [4]): inactive
- Activity (Mus musculus [5]): inactive
- Activity (Mus musculus [6]): Non-toxic
- ED50 (Mus musculus [7]): 0.0009 nmol

SMILES: Cc1cc(O)cc(C)c1C[C@H](NC(=O)[C@H](Cc1ccc(O)cc1)NC(=O)[C@H](CCCNC(=N)N)NC(=O)CCN1Cc2ccccc2C[C@H](NC(=O)[C@@H](CCCNC(=N)N)NC(=O)[C@@H](N)Cc2c(C)cc(O)cc2C)C1=O)C(=O)N[C@@H](CCCNC(=N)N)C(=O)N[C@@H](Cc1c[nH]c2ccccc12)C(=O)N[C@@H](CCCNC(=N)N)C(N)=O (H-[Dmt][dR][X1]RY[Dmt]RWR-NH2)
- ED50 (Mus musculus [1]): 0.005 nmol
- Activity (Mus musculus [3]): Active
- Activity (Mus musculus [4]): inactive
- Activity (Mus musculus [5]): inactive
- Activity (Mus musculus [6]): Non-toxic
- ED50 (Mus musculus [7]): 0.0009 nmol

SMILES: Cc1cc(O)cc(C)c1C[C@H](N)C(=O)N[C@H](CCCNC(=N)N)C(=O)N[C@H]1Cc2ccccc2CN(CCC(=O)N[C@@H](CCCNC(=N)N)C(=O)N[C@@H](Cc2ccc(O)cc2)C(=O)N[C@@H](Cc2ccc(F)cc2)C(=O)N[C@@H](CCCNC(=N)N)C(=O)N[C@@H](Cc2c[nH]c3ccccc23)C(=O)N[C@@H](CCCNC(=N)N)C(N)=O)C1=O (H-[Dmt][dR][X1]RY[Phe(4-F)]RWR-NH2)
- Activity (Mus musculus [8]): Toxic
- Activity (Mus musculus [3]): Active
- Activity (Mus musculus [4]): inactive
- Activity (Mus musculus [5]): inactive

SMILES: CC[C@H](C)[C@H](NC(=O)[C@H](CCCNC(=N)N)NC(=O)[C@H](Cc1ccc(O)cc1)NC(=O)[C@H](Cc1ccc(O)cc1)NC(=O)[C@@H](N)CCCNC(=N)N)C(=O)N[C@@H](CCCCN)C(N)=O
- inhibition (Nociceptin receptor [9]): inactive
- Activity (Mus musculus [10]): inactive
- Activity (Mus musculus [11]): inactive
- Activity (Nociceptin receptor [12]): inactive
- Activity (Mus musculus [13]): Active
- Activity (Mus musculus [6]): Non-toxic

SMILES: CC(=O)N[C@@H](CCCNC(=N)N)C(=O)N[C@@H](Cc1ccc(O)cc1)C(=O)N[C@@H](Cc1ccc(F)cc1)C(=O)N[C@@H](CCCNC(=N)N)C(=O)N[C@@H](Cc1c[nH]c2ccccc12)C(=O)N[C@@H](CCCNC(=N)N)C(N)=O (Ac-RY[Phe(4-F)]RWR-NH2)
- Activity (Nociceptin receptor [14]): 70%

SMILES: CN1CC[C@]23c4c5ccc(O)c4O[C@H]2[C@@H](O)C=C[C@H]3[C@H]1C5 [MORPHINE]
- Activity (Mus musculus [15]): Dose-dependent effect
- ED50 (Mus musculus [1]): 7.46 nmol
- MPE (Mus musculus [16]): 36.5%
- MPE (Mus musculus [17]): 63.8%
- MPE (Mus musculus [18]): 50%
- MPE (Mus musculus [19]): 100%
- Activity (Mus musculus [20]): inactive
- MPE (Mus musculus [21]): 30.15%
- MPE (Mus musculus [22]): 50%
- Activity (Mus musculus [23]): Active
- ED50 (Mus musculus [7]): 7 nmol

SMILES: CC[C@H](C)[C@@H](NC(=O)[C@H](CCCNC(=N)N)NC(=O)[C@H](Cc1ccc(O)cc1)NC(=O)[C@H](Cc1ccc(O)cc1)NC(=O)[C@H](CCCNC(=N)N)NC(C)=O)C(=O)N[C@@H](CCCCN)C(N)=O
- inhibition (Nociceptin receptor [9]): inactive
- Activity (Mus musculus [24]): inactive
- inhibition (Nociceptin receptor [25]): 70%
- Activity (Mus musculus [26]): inactive
- Activity (Mus musculus [27]): Active
